ChEMBL document CHEMBL1139324, “Chemical modification and biological evaluation of new semisynthetic derivatives of 28,29-Didehydronystatin A1 (S44HP), a genetically engineered antifungal polyene macrolide antibiotic” (J Med Chem, 2009)
≈ marks a conversion by molar mass, not a printed value.

What was measured:
Candida albicans = experiment: Antifungal activity against Candida albicans ATCC 14053 after 48 hrs by broth microdilution method; assay type: functional; details: ATCC 14053, 48 h
Procedure, shortened: (§1)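 Yeast susceptibility by broth microdilution per NCCLS M27-A in 96-well plates. MIC is the lowest concentration inhibiting growth. Where repeat runs fully coincided, a single value is reported.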

Aspergillus niger = experiment: Antifungal activity against Aspergillus niger ATCC 16404 after 48 hrs by broth microdilution method; assay type: functional; details: ATCC 16404, 48 h
Procedure, shortened: (§2)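 Susceptibility of filamentous fungi (molds) by broth microdilution per NCCLS M38-A in 96-well microplates. The MIC is read as the lowest inhibitory concentration. It is given as one number when replicate data fully agreed.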

Vanrija humicola = experiment: Antifungal activity against Cryptococcus humicolus ATCC 9949 after 48 hrs by broth microdilution method; assay type: functional; details: ATCC 9949, 48 h; procedure, shortened: as §1
[1] = Toxicity against human erythrocytes assessed as hemolytic activity at 5 ug/ml; assay type: cell-based, Erythrocyte; details: read-out: Activity
Procedure, shortened: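 Lysis of erythrocytes in defibrinated human blood was measured under buffered conditions with compound at 5 µg/mL. Percent hemolysis is the mean of blood samples from two donors.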

Fusarium oxysporum = experiment: Antifungal activity against Fusarium oxysporum VKM F-140 after 48 hrs by broth microdilution method; assay type: functional; procedure, shortened: as §2

| MIC (Candida albicans) [µg/mL] | MIC (Aspergillus niger) [µg/mL] | MIC (Vanrija humicola) [µg/mL] | MIC (Fusarium oxysporum) [µg/mL] | SMILES | hemolysis at 5 ug/ml [1] [%] |
| --- | --- | --- | --- | --- | --- |
| 1 (≈ 0.921 µM) | 2 (≈ 1.84 µM) | 1 (≈ 0.921 µM) | 8 (≈ 7.36 µM) | C[C@@H]1[C@H](O)[C@@H](C)/C=C/C=C/C=C/C=C/C=C/C=C/C=C/[C@H](O[C@H]2O[C@@H](C)[C@H](O)[C@@H](NC[C@]3(O)OC[C@@H](O)[C@H](O)[C@@H]3O)[C@H]2O)C[C@@H]2O[C@](O)(C[C@@H](O)[C@H](O)CC[C@@H](O)C[C@@H](O)C[C@@H](O)CC(=O)O[C@H]1C)C[C@H](O)[C@H]2C(=O)O | 8 |
| 2 (≈ 2.07 µM) | 4 (≈ 4.14 µM) | 4 (≈ 4.14 µM) | 4 (≈ 4.14 µM) | C[C@@H]1[C@H](O)[C@@H](C)/C=C/C=C/C=C/C=C/C=C/C=C/C=C/[C@H](O[C@H]2O[C@@H](C)[C@H](O)[C@@H](N)[C@H]2O)C[C@@H]2O[C@](O)(C[C@@H](O)[C@H](O)CC[C@@H](O)C[C@@H](O)C[C@@H](O)CC(=O)O[C@H]1C)C[C@H](O)[C@H]2C(=O)NCCO | 3 |
| 2 (≈ 2.04 µM) | 4 (≈ 4.08 µM) | 4 (≈ 4.08 µM) | 4 (≈ 4.08 µM) | C[C@@H]1[C@H](O)[C@@H](C)/C=C/C=C/C=C/C=C/C=C/C=C/C=C/[C@H](O[C@H]2O[C@@H](C)[C@H](O)[C@@H](NCCCN)[C@H]2O)C[C@@H]2O[C@](O)(C[C@@H](O)[C@H](O)CC[C@@H](O)C[C@@H](O)C[C@@H](O)CC(=O)O[C@H]1C)C[C@H](O)[C@H]2C(=O)O | 45 |
| 2 (≈ 2.13 µM) | 2 (≈ 2.13 µM) | 1 (≈ 1.07 µM) | 8 (≈ 8.54 µM) | CNC(=O)[C@H]1[C@@H]2C[C@@H](O[C@H]3O[C@@H](C)[C@H](O)[C@@H](N)[C@H]3O)/C=C/C=C/C=C/C=C/C=C/C=C/C=C/[C@H](C)[C@@H](O)[C@@H](C)[C@H](C)OC(=O)C[C@H](O)C[C@H](O)C[C@H](O)CC[C@@H](O)[C@H](O)C[C@](O)(C[C@@H]1O)O2 | 5 |
| 2 (≈ 1.89 µM) | 4 (≈ 3.78 µM) | 2 (≈ 1.89 µM) | > 16 | C[C@@H]1[C@H](O)[C@@H](C)/C=C/C=C/C=C/C=C/C=C/C=C/C=C/[C@H](O[C@H]2O[C@@H](C)[C@H](O)[C@@H](NCc3ccc(N(C)C)cc3)[C@H]2O)C[C@@H]2O[C@](O)(C[C@@H](O)[C@H](O)CC[C@@H](O)C[C@@H](O)C[C@@H](O)CC(=O)O[C@H]1C)C[C@H](O)[C@H]2C(=O)O | – |
| 1 (≈ 0.921 µM) | 2 (≈ 1.84 µM) | 1 (≈ 0.921 µM) | 8 (≈ 7.37 µM) | C[C@@H]1[C@H](O)[C@@H](C)/C=C/C=C/C=C/C=C/C=C/C=C/C=C/[C@H](O[C@H]2O[C@@H](C)[C@H](O)[C@@H](N)[C@H]2O)C[C@@H]2O[C@](O)(C[C@@H](O)[C@H](O)CC[C@@H](O)C[C@@H](O)C[C@@H](O)CC(=O)O[C@H]1C)C[C@H](O)[C@H]2C(=O)N[C@H]1[C@H](O)[C@@H](O)[C@H](CO)O[C@H]1O | 3 |
| 2 (≈ 1.95 µM) | 2 (≈ 1.95 µM) | 2 (≈ 1.95 µM) | 4 (≈ 3.9 µM) | COC(=O)[C@H](CO)NC(=O)[C@H]1[C@@H]2C[C@@H](O[C@H]3O[C@@H](C)[C@H](O)[C@@H](N)[C@H]3O)/C=C/C=C/C=C/C=C/C=C/C=C/C=C/[C@H](C)[C@@H](O)[C@@H](C)[C@H](C)OC(=O)C[C@H](O)C[C@H](O)C[C@H](O)CC[C@@H](O)[C@H](O)C[C@](O)(C[C@@H]1O)O2 | 14 |
| 8 (≈ 7.6 µM) | 16 (≈ 15.2 µM) | 8 (≈ 7.6 µM) | > 16 | C[C@@H]1[C@H](O)[C@@H](C)/C=C/C=C/C=C/C=C/C=C/C=C/C=C/[C@H](O[C@H]2O[C@@H](C)[C@H](O)[C@@H](NC(=O)C(N)CCCCN)[C@H]2O)C[C@@H]2O[C@](O)(C[C@@H](O)[C@H](O)CC[C@@H](O)C[C@@H](O)C[C@@H](O)CC(=O)O[C@H]1C)C[C@H](O)[C@H]2C(=O)O (some centres not stated) | – |
| 2 (≈ 1.6 µM) | 2 (≈ 1.6 µM) | 2 (≈ 1.6 µM) | 8 (≈ 6.41 µM) | C[C@@H]1[C@H](O)[C@@H](C)/C=C/C=C/C=C/C=C/C=C/C=C/C=C/[C@H](O[C@H]2O[C@@H](C)[C@H](O)[C@@H](NC[C@]3(O)OC[C@@H](O)[C@@H](O[C@@H]4O[C@H](CO)[C@H](O)[C@H](O)[C@H]4O)[C@@H]3O)[C@H]2O)C[C@@H]2O[C@](O)(C[C@@H](O)[C@H](O)CC[C@@H](O)C[C@@H](O)C[C@@H](O)CC(=O)O[C@H]1C)C[C@H](O)[C@H]2C(=O)O | 4 |
| 4 (≈ 3.96 µM) | 4 (≈ 3.96 µM) | 4 (≈ 3.96 µM) | 16 (≈ 15.8 µM) | C[C@@H]1[C@H](O)[C@@H](C)/C=C/C=C/C=C/C=C/C=C/C=C/C=C/[C@H](O[C@H]2O[C@@H](C)[C@H](O)[C@@H](N)[C@H]2O)C[C@@H]2O[C@](O)(C[C@@H](O)[C@H](O)CC[C@@H](O)C[C@@H](O)C[C@@H](O)CC(=O)O[C@H]1C)C[C@H](O)[C@H]2C(=O)NC(C)(CO)CO | – |
